Test results: ChEMBL document CHEMBL1255300, “Pharmacodynamics of the antibacterial effect and emergence of resistance to tomopenem, formerly RO4908463/CS-023, in an in vitro pharmacokinetic model of Staphylococcus aureus infection” (Antimicrob Agents Chemother, 2008)
Values after ≈ are worked out from the molar mass of the structure shown. Active and inactive are the calls of the source. No cut-off for these calls is given here.

Key:
Staphylococcus aureus [1] = test: Antibacterial activity against methicillin-resistant Staphylococcus aureus 33820 infected in in vitro pharmacokinetic model assessed as time required to 99.9% killing at 1500 mg, iv every 8 hrs using 10^6 CFU/ml inoculum; format: functional
[2] = Plasma protein binding in human; format: ADME, cell-free; conditions: read-out: PPB
Staphylococcus aureus [3] = test: Antibacterial activity against methicillin-resistant Staphylococcus aureus 33827 infected in in vitro pharmacokinetic model assessed as reduction in viable count at 1500 mg, iv every 8 hrs measured after 36 hrs using 10^8 CFU/ml inoculum; format: functional
In short: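 Single-compartment dilutional in vitro PK model, 10% Mueller-Hinton broth, 37°C, stirred, dilution 132 ml/h. […] Inoculum 10^6 CFU/ml (added 45 min pre-dose) or 10^8 CFU/ml (run overnight). Viable counts by spiral plating, beta-lactamase neutralization, detection limit 10^2 CFU/ml. At least triplicate.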

Staphylococcus aureus [4] = test: Antibacterial activity against methicillin-resistant Staphylococcus aureus 33922 infected in in vitro pharmacokinetic model assessed as reduction in viable count at 1500 mg, iv every 8 hrs measured after 24 hrs using 10^6 CFU/ml inoculum; format: functional
Staphylococcus aureus [5] = test: AUBKC (0 to 24 hrs) in methicillin-resistant Staphylococcus aureus 33922 infected in in vitro pharmacokinetic model at 1500 mg, iv every 8 hrs using 10^8 CFU/ml inoculum; format: functional
In short: (§1)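 Single-compartment dilutional in vitro PK model at 37°C in 10% Mueller-Hinton broth, stirred, flow 132 ml/h. […] Inoculum 10^6 CFU/ml added 45 min before dosing, or 10^8 CFU/ml run overnight. Viable counts with β-lactamase neutralisation. AUBKC by log-linear trapezoidal rule, at least triplicate.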

Staphylococcus aureus [6] = test: Antibacterial activity against methicillin-resistant Staphylococcus aureus 33815 by broth dilution method; format: functional
In short: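 Standard CLSI broth dilution MIC.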

Staphylococcus aureus [7] = test: Antibacterial activity against methicillin-resistant Staphylococcus aureus 33921 in in vitro pharmacokinetic model assessed as viable count at 6 times of MIC; format: functional
In short: (§2)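 Preexposure population analysis: time-zero model samples plated on nutrient agar without drug and with drug at multiples of the 10% broth MIC. Growth reported as log CFU/ml, detection limit 2 log10.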

Staphylococcus aureus [8] = test: Antibacterial activity against methicillin-sensitive Staphylococcus aureus 5956 infected in in vitro pharmacokinetic model assessed as reduction in viable count at 1500 mg, iv every 8 hrs measured after 36 hrs using 10^6 CFU/ml inoculum; format: functional
Staphylococcus aureus [9] = test: Antibacterial activity against methicillin-resistant Staphylococcus aureus 33815 infected in in vitro pharmacokinetic model assessed as time required to 99.9% killing at 750 mg, iv every 8 hrs using 10^8 CFU/ml inoculum; format: functional
In short: (§3)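 T99 and T99.9 were taken as the times for the count to fall 99% or 99.9% from time 0, using serial viable counts over 48 h. Inoculum was 10^8 CFU/ml, grown overnight in the model before dosing.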

Staphylococcus aureus [10] = test: Antibacterial activity against methicillin-resistant Staphylococcus aureus 33922 assessed as viable count at 2 times of MIC after 24 hrs using 10^6 CFU/ml inoculum; format: functional, organism-based
Staphylococcus aureus [11] = test: Antibacterial activity against methicillin-resistant Staphylococcus aureus 33921 in in vitro pharmacokinetic model assessed as viable count at 4 times of MIC; format: functional; in short: as §2
Staphylococcus aureus [12] = test: AUBKC (0 to 48 hrs) in methicillin-resistant Staphylococcus aureus 33815 infected in in vitro pharmacokinetic model at 1500 mg, iv every 8 hrs using 10^6 CFU/ml inoculum; format: functional; in short: as §1
Staphylococcus aureus [13] = test: AUBKC (0 to 48 hrs) in methicillin-resistant Staphylococcus aureus 33815 infected in in vitro pharmacokinetic model at 1500 mg, iv every 8 hrs using 10^8 CFU/ml inoculum; format: functional; in short: as §1
Staphylococcus aureus [14] = test: T>MIC for 2-log drop in count in methicillin-resistant Staphylococcus aureus 33815 in in vitro pharmacokinetic model after 24 hrs using 10^6 CFU/ml inoculum; format: functional
Staphylococcus aureus [15] = test: AUBKC (0 to 48 hrs) in methicillin-resistant Staphylococcus aureus 33921 infected in in vitro pharmacokinetic model at 750 mg, iv every 8 hrs using 10^6 CFU/ml inoculum; format: functional; in short: as §1
Staphylococcus aureus [16] = test: AUBKC (0 to 24 hrs) in methicillin-resistant Staphylococcus aureus 33829 infected in in vitro pharmacokinetic model at 1500 mg, iv every 8 hrs using 10^6 CFU/ml inoculum; format: functional; in short: as §1
Staphylococcus aureus [17] = test: Antibacterial activity against methicillin-resistant Staphylococcus aureus 33815 infected in in vitro pharmacokinetic model assessed as reduction in viable count at 750 mg, iv every 8 hrs measured after 12 hrs using 10^6 CFU/ml inoculum; format: functional
In short: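 Single-compartment dilutional in vitro PK model, 37°C, stirred, in 10% Mueller-Hinton broth. […] Inoculum 10^6 CFU/ml from a 24-h plate culture was added 45 min before dosing. Viable counts by spiral plating on nutrient agar with β-lactamase neutralization. Log change was taken from time 0; detection limit 10^2 CFU/ml; at least triplicate.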

Staphylococcus aureus [18] = test: Antibacterial activity against methicillin-sensitive Staphylococcus aureus 5956 infected in in vitro pharmacokinetic model assessed as reduction in viable count at 1500 mg, iv every 8 hrs measured after 12 hrs using 10^6 CFU/ml inoculum; format: functional
Staphylococcus aureus [19] = test: Antibacterial activity against methicillin-resistant Staphylococcus aureus 33815 infected in in vitro pharmacokinetic model assessed as time required to 99% killing at 1500 mg, iv every 8 hrs using 10^8 CFU/ml inoculum; format: functional; in short: as §3
Staphylococcus aureus [20] = test: T>MIC for 2-log drop in count in methicillin-sensitive Staphylococcus aureus 5956 in in vitro pharmacokinetic model after 24 hrs using 10^8 CFU/ml inoculum; format: functional
In short: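 Dose-ranging: 7–13 simulated regimens per strain giving T>MIC of 0–100% (MIC from 10% MHB), at 106 or 10^8 CFU/ml as stated.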

Staphylococcus aureus [21] = test: Antibacterial activity against methicillin-resistant Staphylococcus aureus 33815 in in vitro pharmacokinetic model assessed as viable count at 6 times of MIC; format: functional
In short: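 Preexposure population analysis profile: model sample at time zero plated on nutrient agar with tomopenem at multiples of the MIC. Growth counted as log CFU/ml, detection limit 2 log10.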

Staphylococcus aureus [22] = test: AUBKC (0 to 48 hrs) in methicillin-sensitive Staphylococcus aureus 5956 infected in in vitro pharmacokinetic model at 750 mg, iv every 8 hrs using 10^6 CFU/ml inoculum; format: functional
Staphylococcus aureus [23] = test: Antibacterial activity against methicillin-sensitive Staphylococcus aureus 5956 infected in in vitro pharmacokinetic model assessed as reduction in viable count at 750 mg, iv every 8 hrs measured after 48 hrs using 10^6 CFU/ml inoculum; format: functional
Staphylococcus aureus [24] = test: Antibacterial activity against methicillin-sensitive Staphylococcus aureus 5956 infected in in vitro pharmacokinetic model assessed as reduction in viable count at 750 mg, iv every 8 hrs measured after 24 hrs using 10^6 CFU/ml inoculum; format: functional
Staphylococcus aureus [25] = test: Antibacterial activity against methicillin-sensitive Staphylococcus aureus 5956 infected in in vitro pharmacokinetic model assessed as time required to 99% killing at 750 mg, iv every 8 hrs using 10^6 CFU/ml inoculum; format: functional
Staphylococcus aureus [26] = test: AUBKC (0 to 24 hrs) in methicillin-resistant Staphylococcus aureus 33815 infected in in vitro pharmacokinetic model at 750 mg, iv every 8 hrs using 10^8 CFU/ml inoculum; format: functional; in short: as §1

For `C[C@@H](O)[C@H]1C(=O)N2C(C(=O)O)=C(S[C@H]3C[C@@H](C(=O)N4CC[C@H](NC(=O)CNC(=N)N)C4)N(C)C3)[C@H](C)[C@H]12` [TOMOPENEM], which Time (Staphylococcus aureus [1]) is on record?
Its Time is 12 h.

What about the fraction unbound [2] of the same compound?
Its fraction unbound is over 0.9.

What about the log10CFU/ml (Staphylococcus aureus [3]) of the same compound?
The log10CFU/ml was 6.

And the log10CFU/ml (Staphylococcus aureus [4])?
Its log10CFU/ml is 4.2.

And the AUBC (Staphylococcus aureus [5])?
Its AUBC is 100.1 log10CFU/ml.hr.

And the MIC (Staphylococcus aureus [6])?
Its MIC is 16 µg/mL (≈ 29.8 µM).

What about the log10CFU/ml (Staphylococcus aureus [7]) of the same compound?
Its log10CFU/ml is under 2.

And the log10CFU/ml (Staphylococcus aureus [8])?
The log10CFU/ml was 4.4.

What about the Time (Staphylococcus aureus [9]) of the same compound?
The Time was 24 h.

And the Activity (Staphylococcus aureus [10])?
The Activity was “inactive”.

What about the log10CFU/ml (Staphylococcus aureus [11]) of the same compound?
The log10CFU/ml was under 2.

What about the AUBC (Staphylococcus aureus [12]) of the same compound?
The AUBC was 12.5 log10CFU/ml.hr.

And the AUBC (Staphylococcus aureus [13])?
Its AUBC is 152.6 log10CFU/ml.hr.

And the “fT>MIC” value (Staphylococcus aureus [14])?
Its value is 12.5%.

What about the AUBC (Staphylococcus aureus [15]) of the same compound?
Its AUBC is 41 log10CFU/ml.hr.

What about the AUBC (Staphylococcus aureus [16]) of the same compound?
The AUBC was 30 log10CFU/ml.hr.

And the log10CFU/ml (Staphylococcus aureus [17])?
Its log10CFU/ml is 4.2.

And the log10CFU/ml (Staphylococcus aureus [18])?
The log10CFU/ml was 4.4.

What about the Time (Staphylococcus aureus [19]) of the same compound?
The Time was 16 h.

What about the “fT>MIC” value (Staphylococcus aureus [20]) of the same compound?
Its value is 7.4%.

What about the log10CFU/ml (Staphylococcus aureus [21]) of the same compound?
The log10CFU/ml was under 2.

And the AUBC (Staphylococcus aureus [22])?
Its AUBC is 27.6 log10CFU/ml.hr.

And the log10CFU/ml (Staphylococcus aureus [23])?
Its log10CFU/ml is 4.5.

What about the log10CFU/ml (Staphylococcus aureus [24]) of the same compound?
Its log10CFU/ml is 4.3.

And the Time (Staphylococcus aureus [25])?
Its Time is 4 h.

What about the AUBC (Staphylococcus aureus [26]) of the same compound?
The AUBC was 100 log10CFU/ml.hr.
